From ChEMBL document CHEMBL3407387, “Antioxidant activity and inhibition of α-glucosidase by hydroxyl-functionalized 2-arylbenzo[b]furans” (Eur J Med Chem, 2015)
Activity calls are given as the source filed them. No cut-off for these calls is given here.

How the values were obtained:
[1] = Inhibition of Saccharomyces cerevisiae alpha-glucosidase using 4-NPGP substrate assessed as reduction in 4-nitrophenol release pre-incubated for 10 mins before substrate addition by microplate reader based assay
Procedure, shortened: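 Test compound at 0 to 100 µM premixed with enzyme in 100 mM phosphate buffer, pH 7.0, and held 30 °C for 10 min. Then 12.5 mM 4-NPGP (stock) added and 4-nitrophenol release read at 405 nm. IC50 is the concentration inhibiting 50% of α-glucosidase activity.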

[2] = Antioxidant activity assessed as DPPH radical scavenging activity incubated for 5 mins by microplate spectrophotometry; type: physicochemical
[3] = Inhibition of Saccharomyces cerevisiae alpha-glucosidase
Procedure, shortened: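 Compound (0 to 100 µM) premixed with 100 mM phosphate buffer pH 7.0, 30 °C for 10 min; 12.5 mM 4-nitrophenyl glucopyranoside substrate then added; 4-nitrophenol release read at 405 nm; resveratrol and quercetin as positive controls; IC50 = concentration giving 50% inhibition.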

[4] = Antioxidant activity assessed as DPPH radical scavenging activity; type: physicochemical
Procedure, shortened: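 Compound dissolved in MeOH (0 to 100 µM), mixed with 0.1 mM DPPH, 150 µL final mixture, 37 °C for 5 min; absorbance at 517 nm; IC50 derived from DPPH scavenging.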

Saccharomyces cerevisiae [5] = experiment: Mixed type inhibition of Saccharomyces cerevisiae alpha-glucosidase using 4-NPGP substrate assessed as reduction in 4-nitrophenol release pre-incubated for 10 mins before substrate addition by Lineweaver-Burk plot analysis
Procedure, shortened: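 Double-reciprocal (Lineweaver-Burk) analysis of initial velocities, taken as A405 rate/min, across increasing 4-NPGP concentrations. Inhibitor present at 0, 0.25, 0.5 and 1.0 µM. Run in pH 7.0 phosphate buffer at 30 °C to assign inhibition mode.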

Saccharomyces cerevisiae [6] = experiment: Mixed type inhibition of Saccharomyces cerevisiae alpha-glucosidase using 4-NPGP substrate assessed as reduction in 4-nitrophenol release pre-incubated for 10 mins before substrate addition by Dixon plot analysis
[7] = Mixed type inhibition of Saccharomyces cerevisiae alpha-glucosidase using 4-NPGP substrate assessed as equilibrium constant for binding to enzyme by measuring reduction in 4-nitrophenol release pre-incubated for 10 mins before substrate addition by Dixon plot analysis
[8] = Mixed type inhibition of Saccharomyces cerevisiae alpha-glucosidase using 4-NPGP substrate assessed as equilibrium constant for binding to enzyme-4-NPGP complex by measuring reduction in 4-nitrophenol release pre-incubated for 10 mins before substrate addition by Dixon plot analysis

SMILES	IC50 [1] [µM]	IC50 [2] [µM]	other results
CCOC(=O)/C=C/c1cc(O)c2oc(-c3ccc(O)c(O)c3)cc2c1	23.8	25.4	–
Oc1cc(-c2cc3c(Br)ccc(O)c3o2)c(Br)c(O)c1O	12.4	19.4	–
COc1cc(Br)c(-c2cc3cccc(OC)c3o2)cc1OC	> 100	> 100	–
COc1ccc(-c2cc3cccc(OC)c3o2)cc1OC	> 100	> 100	–
O=c1c(O)c(-c2ccc(O)c(O)c2)oc2cc(O)cc(O)c12 [QUERCETIN]	6.6	6	IC50 [3]: 5.3 µM; IC50 [4]: 9.1 µM
Oc1ccc(/C=C/c2cc(O)cc(O)c2)cc1 [RESVERATROL]	31.1	63.5	IC50 [3]: 27.9 µM; IC50 [4]: 38 µM
Oc1cc(-c2cc3cccc(O)c3o2)cc(O)c1O	9.2	12.8	–
Oc1ccc(-c2cc3cc(Br)cc(O)c3o2)cc1	29.8	> 100	–
Oc1cc(-c2cc3ccccc3o2)c(Br)c(O)c1O	8.5	18	–
CCOC(=O)/C=C/c1cc(OC)c(OC)cc1-c1cc2cccc(OC)c2o1	> 100	> 100	–
CCOC(=O)/C=C/c1ccc(O)c2oc(-c3ccc(O)c(O)c3)cc12	8.9	16.8	–
COc1cc(-c2cc3cc(Br)cc(OC)c3o2)cc(OC)c1OC	> 100	> 100	–

Further compounds by falling IC50 [1], results first:

IC50 [1] [µM]	IC50 [2] [µM]	SMILES	other results
8.2	10.8	Oc1cc(-c2cc3ccccc3o2)cc(O)c1O	–
7.7	33.8	Oc1cc(Br)c(-c2cc3ccccc3o2)cc1O	–
7.5	28.6	Oc1ccc(-c2cc3cc(Br)cc(O)c3o2)cc1O	–
7.1	20.6	Oc1cc(Br)c(-c2cc3cccc(O)c3o2)cc1O	–
6.4	7.8	Oc1cc(Br)c(-c2cc3c(Br)ccc(O)c3o2)cc1O	–
6.4	18.4	Oc1ccc(-c2cc3c(Br)ccc(O)c3o2)cc1O	–
5.5	26.2	CCOC(=O)/C=C/c1cc(O)c(O)cc1-c1cc2cccc(O)c2o1	–
3	14.6	Oc1cc(-c2cc3cc(Br)cc(O)c3o2)cc(O)c1O	–
2	11.7	CCOC(=O)/C=C/c1cc(O)c2oc(-c3cc(O)c(O)c(O)c3)cc2c1	inhibition (Saccharomyces cerevisiae [5]): Active; inhibition (Saccharomyces cerevisiae [6]): Active; Ki [7]: 3.19 µM; Ki [8]: 11.8 µM
1.9	18.5	Oc1ccc(-c2cc3cccc(O)c3o2)cc1O	inhibition (Saccharomyces cerevisiae [5]): Active; inhibition (Saccharomyces cerevisiae [6]): Active; Ki [7]: 4.21 µM; Ki [8]: 13.7 µM
